Laboratory results: ChEMBL document CHEMBL1144556, “Design, synthesis, and SAR analysis of novel selective sigma1 ligands” (Bioorg Med Chem, 2007)

What was measured:
[1] = molecular target: Sigma non-opioid intracellular receptor 1 (Cavia porcellus, UniProt Q60492); experiment: Displacement of [3H](+)-pentazocine from sigma 1 receptor in guinea pig brain membrane; format: cell membranes
Summary of the method: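 Guinea pig brain (minus cerebella) membranes were homogenized in ice-cold 0.32 M sucrose, pH 7.4, washed in 10 mM Tris-HCl, pH 7.4, and stored at −80 °C. Tritiated (+)-pentazocine (28 Ci/mmol; Kd 1.6 ± 0.3 nM, n = 3) was incubated with test compounds from 10^-11 to 10^-5 M in Tris-HCl, pH 7.4, for 150 min at 37 °C. Haloperidol defined nonspecific binding. Reactions were stopped by filtration through PEI-presoaked glass fiber filters.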

[2] = Displacement of [3H]DTG from sigma 2 receptor in guinea pig brain membrane; format: cell membranes, Cavia porcellus
Summary of the method: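 Guinea pig brain membranes were incubated with test compounds, with 400 nM (+)-SKF10,047 added to mask σ1 sites. Incubation was in 50 mM Tris-HCl, pH 8.0, for 120 min at room temperature. Reactions were stopped with ice-cold 10 mM Tris-HCl, pH 8.0, and filtered through glass fiber filters presoaked in 0.5% poly(ethylenimine).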

[3] = species on record: Cavia porcellus; experiment: Selectivity for sigma 1 receptor over sigma 2 receptor in guinea pig brain membranes; format: cell membranes; conditions: Membrane

Chain of Sigma non-opioid intracellular receptor 1 (Q60492 whole entry): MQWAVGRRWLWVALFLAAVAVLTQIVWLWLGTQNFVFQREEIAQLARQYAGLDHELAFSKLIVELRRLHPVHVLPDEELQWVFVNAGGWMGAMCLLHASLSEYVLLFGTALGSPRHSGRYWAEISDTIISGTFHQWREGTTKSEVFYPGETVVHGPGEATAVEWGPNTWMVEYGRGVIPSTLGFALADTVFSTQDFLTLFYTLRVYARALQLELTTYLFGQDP

Row | Ki [1] | Ki [2] | Ratio Ki [3] | Compound
1 | 0.00632 µM | 0.0757 µM | 12 | C/C(=C\CN(C)Cc1ccccc1)c1ccc(-c2ccccc2)cc1
2 | 0.0023 µM | 0.0604 µM | 26.3 | COc1ccc2cc(C(C)CCN(C)C)ccc2c1 (racemic)
3 | 0.0214 µM | 0.985 µM | 46 | COc1ccc2cc(/C(C)=C/CN(C)C)ccc2c1
4 | 0.00195 µM | 0.0438 µM | 22.5 | CC(CCN(C)C)c1ccc2ccccc2c1 (stereo not given)
5 | 0.00102 µM | 0.161 µM | 158 | CC(CCN(C)C)c1ccc(-c2ccccc2)cc1 (stereo not given)
6 | 0.0198 µM | 0.148 µM | 7.5 | C/C(=C\CN(C)C)c1ccc2ccccc2c1
7 | 0.00788 µM | 0.873 µM | 111 | C/C(=C\CN(C)Cc1ccccc1)c1ccc2ccccc2c1
8 | 0.0014 µM | 0.106 µM | 75.7 | C/C(=C\CN(C)C)c1ccc(-c2ccccc2)cc1
9 | 0.102 µM | 0.701 µM | 6.87 | C/C(=C\CN(C)C)c1cccc2ccccc12
10 | 0.0054 µM | 0.139 µM | 25.7 | CC(CCN(C)Cc1ccccc1)c1ccc2ccccc2c1 (stereo not given)
11 | 0.025 µM | 0.171 µM | 6.8 | CN(C)CCC(C)(O)c1ccc2ccccc2c1 (racemic)
12 | 0.0058 µM | 0.591 µM | 102 | CC(CCN(C)Cc1ccccc1)c1ccc(-c2ccccc2)cc1 (stereo not given)
13 | 0.0472 µM | 0.205 µM | 4.3 | CC(CCN(C)C)c1cccc2ccccc12 (stereo not given)
14 | 0.019 µM | 1.33 µM | 70 | CC(CCN(C)C)c1ccc2cc(O)ccc2c1 (racemic)
15 | 0.229 µM | 1.39 µM | 6.1 | C/C(=C\CN(C)C)c1ccc2cc(O)ccc2c1
